Measurements collected from several papers.
Compare with care: the assays were run in different laboratories.
Target: Mitogen-activated protein kinase 12 (MAPK12, Homo sapiens, UniProt P53778)
Residues used in one study (P53778 1-367): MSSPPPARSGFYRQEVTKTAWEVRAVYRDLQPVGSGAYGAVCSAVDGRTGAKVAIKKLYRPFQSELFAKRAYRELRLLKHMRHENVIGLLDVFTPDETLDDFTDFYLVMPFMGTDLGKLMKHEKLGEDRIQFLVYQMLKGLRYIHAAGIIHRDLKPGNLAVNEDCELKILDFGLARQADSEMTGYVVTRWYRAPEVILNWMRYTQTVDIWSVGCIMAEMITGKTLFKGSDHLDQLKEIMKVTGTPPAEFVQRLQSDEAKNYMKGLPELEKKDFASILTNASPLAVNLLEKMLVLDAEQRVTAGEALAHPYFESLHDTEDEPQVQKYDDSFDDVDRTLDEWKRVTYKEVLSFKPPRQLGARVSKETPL

F[C@@H]1CCN(c2nccc(-c3cnn4ncccc34)n2)C1
remaining binding (binding; 1 µM): 100%

Cc1nc(N2CC[C@@H](O)C2)ncc1-c1cc(C(F)(F)F)cc2[nH]ncc12
remaining binding (binding; competition with immobilised ligand; 1 µM): 100%

COc1ccnn2ncc(-c3ccnc(N(C)C)n3)c12
remaining binding (binding; 1 µM): 100%

O=C(NCCCN1CCOCC1)c1ccc(Nc2ncc(Cl)c(-c3ccc(Cl)s3)n2)cc1
remaining binding (binding; competition with immobilised ligand; 1 µM): 100%

COc1cnc(Nc2cccc(S(N)(=O)=O)c2)nc1N1CCN(c2ccccc2)CC1
remaining binding (binding; competition with immobilised ligand; 1 µM): 91%

N[C@H]1CCN(c2nccc(-c3cnn4ncccc34)n2)C1
remaining binding (binding; 1 µM): 86%

CNC(=O)Nc1ccc2c(c1)[C@@]1(CC2)OC(=O)N(CC(=O)N(Cc2ccc(F)cc2)[C@@H](C)C(F)(F)F)C1=O
remaining binding (cell-free assay; competition with immobilised ligand; 1 µM): 96%

C[C@H]1CCN(c2nccc(-c3cnn4ncccc34)n2)C1
remaining binding (binding; 1 µM): 37%

C[C@@H](c1ccc(-n2cnc3c(N)ncnc32)cc1)N1CCc2nn(C)c(Cc3ccccc3)c2C1=O
remaining binding (binding; competition with immobilised ligand; 0.1 µM): 90%

CN(c1nccc(-c2cnn3ncccc23)n1)C1CC1
remaining binding (binding; 1 µM): 100%

Cn1cc(Cl)c2c(Oc3c(F)cc(Nc4cc(Cl)nc(N)n4)cc3F)ccnc21
remaining binding (cell-free assay; competition with immobilised ligand; 0.1 µM): 100%

COc1ncc2cc3ccccc3nc2c1C#N
remaining binding (cell-free assay; competition with immobilised ligand; 5 µM): 96%

CN(C)c1ncc(F)c(-c2cnn3ncccc23)n1
remaining binding (binding; 1 µM): 100%

CNC(=O)[C@@H]1CC[C@@H](n2c(-c3ccc4cnccc4c3)nc3ccc(C(=O)NCc4cccc(C(N)=O)c4)cc32)C1
remaining binding (binding; competition with immobilised ligand; 1 µM): 100%

COc1ccc2cc(OCC3(C(=O)O)CN(C(=O)c4ccc(F)cc4)C3)ccc2c1
remaining binding (cell-free assay; competition with immobilised ligand; 1 µM): 100%

Cc1cnc(Nc2ccc(C(=O)N3CCC(N4CCCC4)CC3)cc2)nc1-c1cc2ccccc2s1
remaining binding (binding; competition with immobilised ligand; 1 µM): 81%

CCN1CCN(Cc2ccc(C(=O)Nc3ccc(C)c(Oc4ccc5c(c4)CC(=O)N5)c3)cc2C(F)(F)F)CC1
remaining binding (binding; competition with immobilised ligand; 1 µM): 100%

Cc1c[nH]c2nccc(Oc3c(F)cc(Nc4cc(Cl)nc(N)n4)cc3F)c12
remaining binding (cell-free assay; competition with immobilised ligand; 0.1 µM): 100%

O=C(c1ccc(Nc2ncc(Cl)c(-c3ccc(Cl)s3)n2)cc1)N1CCC(N2CCCC2)CC1
remaining binding (binding; competition with immobilised ligand; 1 µM): 100%

CC1=C(C#N)C(c2ccc3c(c2)c(NC(=O)c2ccccc2C)nn3C)C(C#N)=C(C)N1
remaining binding (cell-free assay; competition with immobilised ligand; 1 µM): 68%

O=C(Nc1c[nH]nc1C(=O)NC1CCNCC1)c1cc(F)cc(F)c1
remaining binding (binding; competition with immobilised ligand; 1 µM): 100%
